Active and inactive are the calls of the source. No cut-off for these calls is given here.
Assays:
[1] = target: CDK9/cyclin T1 (Homo sapiens, UniProt P50750); test: Inhibition of CDK9/cyclin T1 (unknown origin) using 5-FAM-labeled peptide as substrate in presence of ATP by mobility shift assay; assay type: protein-complex assay
Method in brief: (§1)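 Conditions by kinase: CDK2/cyclin E1 0.5 nM with 100 μM ATP; CDK9/cyclin T1 8 nM with 30 μM ATP; CDK12/cyclin K 50 nM with 30 μM ATP.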

[2] = Unbound clearance in CD-1 mouse at 1 mg/kg, iv measured upto 24 hrs by LC-MS/MS analysis; assay type: ADME, organism-based; details: in vivo
Method in brief: (§2)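 Male CD1 mice, three per group, dosed by tail-vein injection (1 mg/kg) or oral gavage (5 mg/kg). Saphenous blood was drawn at 0.25–24 h and plasma analysed by LC–MS/MS.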

[3] = target: CDK12/Cyclin K (Homo sapiens, UniProt Q9NYV4); test: Inhibition of CDK12/cyclin K (unknown origin) using 5-FAM-labeled peptide as substrate in presence of ATP by mobility shift assay; assay type: protein-complex assay; method in brief: as §1
[4] = target: Cyclin-dependent kinase 7/ cyclin H (Homo sapiens, UniProt P50613); test: Binding affinity to full length CDK7 (1 to 346 residues) /N-terminal TEV cleavable 6His tagged full length cyclinH (1 to 323 residues) (unknown origin) expressed in baculovirus infected Sf9 cells by Surface plasmon resonance assay
Method in brief: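 SPR on CDK7/cyclin H dimer, amine-coupled to a CM5 chip at 200–400 RU, with reference flow cells subtracted. Titration was 9-step 2-fold from 20 nM in HEPES pH 7.5, 150 mM NaCl, 0.05% P20, with 70 s contact and 300 s dissociation. Slow off-rate binders were rerun 4-step 3-fold from 10 nM with 1800 s dissociation.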

[5] = Oral bioavailability in CD-1 mouse 5 mg/kg measured upto 24 hrs by LC-MS/MS analysis; assay type: ADME, organism-based; details: in vivo; method in brief: as §2
[6] = target: Cyclin-dependent kinase 2/cyclin E1 (Homo sapiens, UniProt P24941); test: Inhibition of CDK2/cyclin E1 (unknown origin) using 5-FAM-labeled peptide as substrate in presence of ATP by mobility shift assay; assay type: protein-complex assay; method in brief: as §1
[7] = Lipophilicity, log D of compound; assay type: physicochemical; details: octanol/water
[8] = Metabolic stability in mouse liver microsomes assessed as intrinsic clearance; assay type: ADME, Microsome; details: read-out: CLH
[9] = Apparent permeability across apical to basolateral side in MDCK cells; assay type: ADME, cell-based, Canis lupus familiaris; details: dog
[10] = test system: HCC70; test: Antiproliferative activity against human HCC70 cells incubated for 72 hrs by Celltiter-glo assay; assay type: functional, cell-based; details: HCC70, 72 h
Method in brief: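 HCC70 cells in log growth plated the day before, then incubated with compound for 72 h at ten concentrations from 4 to 0.000126 μM, duplicates per dose. Read-out was CellTiter-Glo 2.0 viability. Inhibition was calculated against the averaged DMSO signal on the same plate.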

[11] = test system: HCC70; test: Antitumour activity against human HCC70 cells xenografted in BALB/c mouse assessed as tumour growth inhibition at 4 mg/kg, po bid for 21 days measured after 7 days post treatment by vernier caliper method; assay type: functional, organism-based; details: time 28.0 day
Method in brief: (§3)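 Female Balb/c nude mice, 6–8 weeks old, implanted subcutaneously with HCC70 cells. At 150–200 mm3 tumours, mice were randomized, 10 per arm. Dosing was by oral gavage for 21 days, then a 7-day observation period: 2 mg/kg QD, or 2.5 or 4 mg/kg BID. Tumour volume was measured by caliper and body weight recorded twice weekly. TGI was calculated from tumour volumes.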

[12] = test system: HCC70; test: Antitumour activity against human HCC70 cells xenografted in po dosed BALB/c mouse assessed as tumour growth inhibition administered twice daily for 21 days measured after 7 days post treatment by vernier caliper method; assay type: functional, organism-based; details: dose 2.5-4 mg/kg, time 28.0 day; method in brief: as §3

CDK9/cyclin T1, sequence (O60563 whole entry): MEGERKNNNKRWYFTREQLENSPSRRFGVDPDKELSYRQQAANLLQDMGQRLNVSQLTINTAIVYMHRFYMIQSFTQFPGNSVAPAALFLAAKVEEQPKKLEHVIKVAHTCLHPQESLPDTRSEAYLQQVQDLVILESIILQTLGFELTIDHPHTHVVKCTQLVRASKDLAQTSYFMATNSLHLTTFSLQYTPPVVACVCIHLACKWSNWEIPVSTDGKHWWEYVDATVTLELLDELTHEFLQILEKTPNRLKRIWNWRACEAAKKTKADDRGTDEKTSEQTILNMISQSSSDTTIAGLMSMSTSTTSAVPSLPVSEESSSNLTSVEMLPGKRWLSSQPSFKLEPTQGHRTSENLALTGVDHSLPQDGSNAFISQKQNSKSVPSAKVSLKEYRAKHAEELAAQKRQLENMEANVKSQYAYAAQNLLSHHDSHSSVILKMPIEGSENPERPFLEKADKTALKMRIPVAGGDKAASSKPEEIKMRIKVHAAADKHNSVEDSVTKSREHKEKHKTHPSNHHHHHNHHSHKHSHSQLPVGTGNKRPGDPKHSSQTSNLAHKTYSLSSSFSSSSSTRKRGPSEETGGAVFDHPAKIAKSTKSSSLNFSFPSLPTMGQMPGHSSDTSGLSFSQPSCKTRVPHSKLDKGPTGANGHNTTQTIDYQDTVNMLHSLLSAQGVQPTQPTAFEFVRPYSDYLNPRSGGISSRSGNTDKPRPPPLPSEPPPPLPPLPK
CDK9/cyclin T1, sequence (P50750 whole entry): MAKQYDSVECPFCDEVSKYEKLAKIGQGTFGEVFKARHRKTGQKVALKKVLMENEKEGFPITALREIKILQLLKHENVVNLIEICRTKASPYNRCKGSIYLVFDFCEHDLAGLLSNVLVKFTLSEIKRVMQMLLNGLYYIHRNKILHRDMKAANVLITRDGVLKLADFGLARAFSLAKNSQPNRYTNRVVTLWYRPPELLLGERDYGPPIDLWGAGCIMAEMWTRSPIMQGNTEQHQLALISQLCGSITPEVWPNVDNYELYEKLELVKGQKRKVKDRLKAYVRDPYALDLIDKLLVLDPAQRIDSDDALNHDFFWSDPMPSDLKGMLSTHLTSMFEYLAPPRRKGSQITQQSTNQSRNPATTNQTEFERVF
CDK12/Cyclin K, sequence (O75909 whole entry, the tested form may be a part): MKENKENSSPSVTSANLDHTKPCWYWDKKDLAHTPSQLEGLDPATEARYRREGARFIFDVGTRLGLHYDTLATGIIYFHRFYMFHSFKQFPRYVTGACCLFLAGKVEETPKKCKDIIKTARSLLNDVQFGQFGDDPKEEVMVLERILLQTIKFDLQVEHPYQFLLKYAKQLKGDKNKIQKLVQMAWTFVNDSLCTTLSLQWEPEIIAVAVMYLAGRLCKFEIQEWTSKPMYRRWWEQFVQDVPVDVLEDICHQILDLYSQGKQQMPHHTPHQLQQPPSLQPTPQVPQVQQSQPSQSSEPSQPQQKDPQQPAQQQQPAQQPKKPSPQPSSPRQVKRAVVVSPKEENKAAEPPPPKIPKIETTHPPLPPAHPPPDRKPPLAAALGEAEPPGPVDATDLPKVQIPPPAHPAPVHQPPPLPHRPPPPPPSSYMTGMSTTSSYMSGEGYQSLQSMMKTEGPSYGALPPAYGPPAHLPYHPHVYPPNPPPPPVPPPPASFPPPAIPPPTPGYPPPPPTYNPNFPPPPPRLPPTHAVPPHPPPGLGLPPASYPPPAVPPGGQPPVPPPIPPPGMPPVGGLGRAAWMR
CDK12/Cyclin K, sequence (Q9NYV4 whole entry, the tested form may be a part): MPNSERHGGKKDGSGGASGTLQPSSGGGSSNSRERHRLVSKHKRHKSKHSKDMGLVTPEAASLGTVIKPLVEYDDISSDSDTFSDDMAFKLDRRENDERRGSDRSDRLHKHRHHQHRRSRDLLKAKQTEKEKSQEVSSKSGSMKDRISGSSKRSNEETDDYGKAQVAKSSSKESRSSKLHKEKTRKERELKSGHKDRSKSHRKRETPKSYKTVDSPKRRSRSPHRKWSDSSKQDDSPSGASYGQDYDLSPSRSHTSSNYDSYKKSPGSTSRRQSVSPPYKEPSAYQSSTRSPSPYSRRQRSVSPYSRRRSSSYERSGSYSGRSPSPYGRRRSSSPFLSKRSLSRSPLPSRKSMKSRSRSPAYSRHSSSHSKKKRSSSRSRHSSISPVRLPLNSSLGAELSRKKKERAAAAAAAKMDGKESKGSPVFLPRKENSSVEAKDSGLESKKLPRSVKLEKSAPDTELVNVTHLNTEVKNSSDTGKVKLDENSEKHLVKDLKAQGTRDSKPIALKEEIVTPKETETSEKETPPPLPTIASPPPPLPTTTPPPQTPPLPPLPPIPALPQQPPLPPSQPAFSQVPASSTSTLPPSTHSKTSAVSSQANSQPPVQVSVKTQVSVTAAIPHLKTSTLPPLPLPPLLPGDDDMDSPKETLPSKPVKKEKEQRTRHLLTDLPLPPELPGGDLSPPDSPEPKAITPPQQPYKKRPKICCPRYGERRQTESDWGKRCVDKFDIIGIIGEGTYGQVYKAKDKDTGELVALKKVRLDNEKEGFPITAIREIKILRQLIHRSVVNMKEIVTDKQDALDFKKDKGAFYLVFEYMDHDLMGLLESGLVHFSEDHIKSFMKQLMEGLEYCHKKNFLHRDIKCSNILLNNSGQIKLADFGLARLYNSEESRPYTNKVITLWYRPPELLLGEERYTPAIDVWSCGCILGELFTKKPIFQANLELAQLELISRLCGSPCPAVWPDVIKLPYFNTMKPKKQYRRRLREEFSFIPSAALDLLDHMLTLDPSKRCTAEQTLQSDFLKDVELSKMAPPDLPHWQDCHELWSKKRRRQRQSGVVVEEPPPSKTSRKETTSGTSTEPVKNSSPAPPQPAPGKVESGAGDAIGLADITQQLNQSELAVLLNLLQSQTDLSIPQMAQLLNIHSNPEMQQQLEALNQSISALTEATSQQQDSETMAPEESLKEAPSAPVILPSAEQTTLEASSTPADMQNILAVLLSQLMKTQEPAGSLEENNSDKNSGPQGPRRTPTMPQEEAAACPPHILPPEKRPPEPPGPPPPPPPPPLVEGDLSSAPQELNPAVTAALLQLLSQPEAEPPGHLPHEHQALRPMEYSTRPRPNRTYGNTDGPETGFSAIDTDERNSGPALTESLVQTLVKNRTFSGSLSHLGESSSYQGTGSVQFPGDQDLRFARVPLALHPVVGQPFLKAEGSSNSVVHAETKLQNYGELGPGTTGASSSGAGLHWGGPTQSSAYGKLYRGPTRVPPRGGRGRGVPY
Cyclin-dependent kinase 7/ cyclin H, sequence (P51946 whole entry, the tested form may be a part): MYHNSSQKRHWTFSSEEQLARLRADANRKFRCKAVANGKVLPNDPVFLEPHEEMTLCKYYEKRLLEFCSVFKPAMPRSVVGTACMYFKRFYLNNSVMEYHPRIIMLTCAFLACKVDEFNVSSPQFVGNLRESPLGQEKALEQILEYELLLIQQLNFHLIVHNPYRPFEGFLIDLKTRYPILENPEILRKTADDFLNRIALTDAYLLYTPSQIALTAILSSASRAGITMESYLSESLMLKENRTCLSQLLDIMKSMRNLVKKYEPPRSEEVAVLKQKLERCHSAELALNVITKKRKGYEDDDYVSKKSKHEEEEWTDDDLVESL
Cyclin-dependent kinase 7/ cyclin H, sequence (P50613 whole entry, the tested form may be a part): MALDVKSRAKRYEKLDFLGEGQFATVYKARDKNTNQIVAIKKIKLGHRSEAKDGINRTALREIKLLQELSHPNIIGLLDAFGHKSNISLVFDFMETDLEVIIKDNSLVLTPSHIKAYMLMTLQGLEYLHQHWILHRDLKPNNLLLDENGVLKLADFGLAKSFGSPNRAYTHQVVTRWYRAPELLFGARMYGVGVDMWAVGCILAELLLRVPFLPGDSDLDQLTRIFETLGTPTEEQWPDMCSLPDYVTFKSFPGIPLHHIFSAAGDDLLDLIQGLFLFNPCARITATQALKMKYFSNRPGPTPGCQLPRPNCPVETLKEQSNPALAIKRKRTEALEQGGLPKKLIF

SMILES	IC50 [1]	CL free [2]	IC50 [3]	Kd [4]	bioavailability [5]	IC50 [6]	logD [7]	CLint scaled [8]	Papp A→B [9]	EC50 [10]	Activity [11]	Activity [12]
Cc1noc(C)c1-c1ccc2c(-c3nc(N[C@H]4CCCNC4)ncc3C(F)(F)F)c[nH]c2n1.Cl	90 nM	712 mL/min/kg	75 nM	0.03 nM	36%	189 nM	2.6	< 38 mL/min/kg	4.62 ×10⁻⁶ cm/s	9 nM	Active	Dose-Dependent Effect
CCc1cnc(N[C@H]2CCCNC2)nc1-c1c[nH]c2ccccc12	430 nM	473 mL/min/kg	135 nM	0.4 nM	2%	923 nM	1.29	107 mL/min/kg	0.49 ×10⁻⁶ cm/s	230 nM		
N#Cc1ccc2c(-c3nc(N[C@H]4CCCNC4)ncc3C(F)(F)F)c[nH]c2c1	86 nM	656 mL/min/kg	60 nM	0.09 nM	43%	347 nM	2.28	62 mL/min/kg	4.63 ×10⁻⁶ cm/s	36 nM		
CCc1cnc(N[C@H]2CCCNC2)nc1-c1c[nH]c2c(S(C)(=O)=O)c(C#N)ccc12	907 nM	394 mL/min/kg	215 nM	0.15 nM		1640 nM	0.49	89 mL/min/kg	1.12 ×10⁻⁶ cm/s	287 nM		
CS(=O)(=O)c1c(C#N)ccc2c(-c3nc(N[C@H]4CCCNC4)ncc3C(F)(F)F)c[nH]c12	60 nM	368 mL/min/kg	33 nM	0.08 nM	5%	284 nM	1.05	< 38 mL/min/kg	1.86 ×10⁻⁶ cm/s	15 nM		
CS(=O)(=O)c1ccc2c(-c3nc(N[C@H]4CCCNC4)ncc3C(F)(F)F)c[nH]c2c1	133 nM	729 mL/min/kg	69 nM	0.1 nM		299 nM	1.31	< 38 mL/min/kg	0.86 ×10⁻⁶ cm/s	89 nM		
CS(=O)(=O)c1cccc2c(-c3nc(N[C@H]4CCCNC4)ncc3C(F)(F)F)c[nH]c12	32 nM	309 mL/min/kg	15 nM	0.07 nM	49%	78 nM	1.33	< 38 mL/min/kg	3.28 ×10⁻⁶ cm/s	14 nM		
FC(F)(F)c1cnc(N[C@H]2CCCNC2)nc1-c1c[nH]c2ccccc12	21 nM	568 mL/min/kg	24 nM	0.15 nM	100%	42 nM	2.02	127 mL/min/kg	11.1 ×10⁻⁶ cm/s	11 nM		
Clc1cnc(N[C@H]2CCCNC2)nc1-c1c[nH]c2ccccc12	23 nM	457 mL/min/kg	29 nM	0.33 nM	39%	102 nM	1.78	109 mL/min/kg	5.26 ×10⁻⁶ cm/s	40 nM		

More lines, in order of falling IC50 [1], values ahead:

IC50 [1]	CL free [2]	IC50 [3]	Kd [4]	bioavailability [5]	IC50 [6]	logD [7]	CLint scaled [8]	Papp A→B [9]	SMILES	EC50 [10]	Activity [11]	Activity [12]
572 nM	597 mL/min/kg	156 nM	0.06 nM	28%	771 nM	2.7	164 mL/min/kg	3.32 ×10⁻⁶ cm/s	CC1(C)CNC[C@@H](Nc2ncc(C(F)(F)F)c(-c3c[nH]c4c(P(C)(C)=O)c(C#N)ccc34)n2)C1	1 nM		
286 nM	73 mL/min/kg	102 nM	0.08 nM	3%	414 nM	0.78	< 38 mL/min/kg	1.02 ×10⁻⁶ cm/s	CP(C)(=O)c1cccc2c(-c3nc(N[C@H]4CCCNC4)ncc3C(F)(F)F)c[nH]c12	0.2 nM		
138 nM	514 mL/min/kg	112 nM	0.1 nM	16%	460 nM	2.71	150 mL/min/kg	1.63 ×10⁻⁶ cm/s	Cc1noc(C)c1-c1ccc2c(-c3nc(N[C@H]4CCCNC4)ncc3C(F)(F)F)c[nH]c2c1			
71 nM		95 nM	0.34 nM		128 nM	2.48	116 mL/min/kg		CC1(C)CC[C@H](Nc2ncc(C(F)(F)F)c(-c3c[nH]c4ccccc34)n2)CN1			
41 nM	1477 mL/min/kg	36 nM	0.21 nM	40%	52 nM	3.07	120 mL/min/kg		CC1(C)CNC[C@@H](Nc2ncc(C(F)(F)F)c(-c3c[nH]c4ccccc34)n2)C1			
